Values after ≈ are worked out from the molar mass of the structure shown.
Tests used:
Bacteria = test: Inhibition of bacterial beta-lactamase KPC-2 expressed in Escherichia coli BL21 (DE3) using nitrocefin as substrate at 1 uM by spectrophotometric analysis relative to control
Outline: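 Purified recombinant KPC-2 tested against the chromogenic β-lactam nitrocefin at 1 µM inhibitor. Hydrolysis was followed as the rise in absorbance at 482 nm (ε482 = 17,400 M-1 cm-1). Activity is expressed as percent inhibition relative to an uninhibited control.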

Escherichia coli [1] = assay type: functional, BL21 (DE3); conditions: time 16-18 hrs
[2] = Inhibition of bacterial beta-lactamase KPC-2 expressed in Escherichia coli BL21 (DE3) using nitrocefin as substrate assessed as inhibition constant by Cheng-Prusoff equation analysis; parameters: species or system Bacteria
Escherichia coli [3] = test: Antibacterial activity against Escherichia coli NCTC10418; assay type: functional
Escherichia coli [4] = test: microbe, parasite or virus in culture; assay type: functional; conditions: BL21 (DE3), dose 50 µg/ml, time 16-20 hrs
Escherichia coli [5] = test: microbe, parasite or virus in culture; assay type: functional; conditions: BL21 (DE3), dose 5 µg/ml, time 16-20 hrs
Escherichia coli [6] = test: microbe, parasite or virus in culture; assay type: functional; conditions: BL21 (DE3), dose 5 µg/ml, time 16-20 hrs; remark: listed apart in the source
[7] = Cytotoxicity against HEK293 cells assessed as cell viability at 5 to 50 ug/ml incubated for 24 hrs in presence of cefotaxime by MTT assay relative to control; conditions: human, at 5 to 50 µg/mL
Escherichia coli [8] = test: microbe, parasite or virus in culture; assay type: functional; conditions: BL21 (DE3), dose 50 µg/ml, time 16-20 hrs; remark: listed apart in the source
[9] = Cytotoxicity against HEK293 cells assessed as cell viability at 5 to 50 ug/ml incubated for 24 hrs by MTT assay relative to control; conditions: human, at 5 to 50 µg/mL
physchem = conditions: 0.1 M phosphate buffer, pH 4.3

## CCOC(=O)c1cn(Cc2cccc(B(O)O)c2)nn1
Bacteria
  inhibition: 7%
Escherichia coli [1]
  inhibition zone (IZ): 31.8 mm
[2]
  Ki: 900 nM

## OB(O)c1cccc(Cn2cc(-c3ccsc3)nn2)c1
Escherichia coli [3]
  MIC: > 64 µg/mL
Bacteria
  inhibition: 92%
Escherichia coli [4]
  MIC: ≤ 0.06 µg/mL
Escherichia coli [1]
  inhibition zone (IZ): 32 mm
Escherichia coli [5]
  MIC: ≤ 0.06 µg/mL
[2]
  Ki: 32 nM
Escherichia coli [6]
  MIC: ≤ 0.06 µg/mL

## COc1ccc(-c2cn(-c3cccc(B(O)O)c3)nn2)cc1
Bacteria
  inhibition: 5.9%
Escherichia coli [1]
  inhibition zone (IZ): 30.1 mm

## OB(O)c1ccc(Cn2cc(-c3cccs3)nn2)cc1
Bacteria
  inhibition: 45%
Escherichia coli [1]
  inhibition zone (IZ): 27.5 mm
[2]
  Ki: 275 nM

## CCOC(=O)c1cn(-c2cccc(B(O)O)c2)nn1
Escherichia coli [3]
  MIC: > 64 µg/mL
[7]
  viability at 24 h: > 80%
Bacteria
  inhibition: 25%
Escherichia coli [4]
  MIC: 2 µg/mL (≈ 7.66 µM)
Escherichia coli [8]
  MIC: 1 µg/mL (≈ 3.83 µM)
Escherichia coli [1]
  inhibition zone (IZ): 30 mm
[9]
  viability at 24 h: > 80%

## OB(O)c1cccc(Cn2cc(-c3cccs3)nn2)c1
Escherichia coli [3]
  MIC: > 64 µg/mL
[7]
  viability at 24 h: > 80%
Bacteria
  inhibition: 85%
Escherichia coli [4]
  MIC: ≤ 0.06 µg/mL
Escherichia coli [1]
  inhibition zone (IZ): 33.7 mm
Escherichia coli [5]
  MIC: ≤ 0.06 µg/mL
[2]
  Ki: 67 nM
[9]
  viability at 24 h: > 80%
Escherichia coli [6]
  MIC: ≤ 0.06 µg/mL

## Nc1cc(B(O)O)cc([N+](=O)[O-])c1
Escherichia coli [1]
  inhibition zone (IZ): 26.9 mm

## OB(O)c1cccc(-n2cc(C3CC3)nn2)c1
[7]
  viability at 24 h: > 80%
Bacteria
  inhibition: 47%
Escherichia coli [1]
  inhibition zone (IZ): 31.5 mm
[2]
  Ki: 440 nM
[9]
  viability at 24 h: > 80%

## OB(O)c1cccc(Cn2cc(C3CC3)nn2)c1
Bacteria
  inhibition: 30%
Escherichia coli [1]
  inhibition zone (IZ): 30.9 mm
[2]
  Ki: 515 nM

## COc1ccc(B(O)O)c(-n2cccn2)c1
Escherichia coli [1]
  inhibition zone (IZ): 21.7 mm

## CCC1CC(=O)CCN1c1ccccc1B(O)O (centres undefined)
Escherichia coli [1]
  inhibition zone (IZ): 18.7 mm

## OB(O)c1ccc(Cn2cc(-c3ccsc3)nn2)cc1
[7]
  viability at 24 h: > 80%
Bacteria
  inhibition: 53%
Escherichia coli [1]
  inhibition zone (IZ): 27.6 mm
[2]
  Ki: 219 nM
[9]
  viability at 24 h: > 80%

## OB(O)c1cccc(Cn2cc(-c3ccccc3)nn2)c1
[7]
  viability at 24 h: > 80%
Bacteria
  inhibition: 69%
Escherichia coli [1]
  inhibition zone (IZ): 29.6 mm
[2]
  Ki: 166 nM
[9]
  viability at 24 h: > 80%

## OB(O)c1cccc(Cn2cc(-c3ccccn3)nn2)c1
Bacteria
  inhibition: 61%
Escherichia coli [1]
  inhibition zone (IZ): 25.9 mm

## O=C(Nc1cccc(B(O)O)c1)c1cc2ccccc2s1
[7]
  viability at 24 h: > 80%
Bacteria
  inhibition: 8.6%
Escherichia coli [1]
  inhibition zone (IZ): 28.4 mm
[9]
  viability at 24 h: > 80%

## [N-]=[N+]=Nc1ccc(F)c(B(O)O)c1
Escherichia coli [3]
  MIC: > 64 µg/mL
physchem
  pKa at 100 µM: 6.87
Bacteria
  inhibition: 37%
Escherichia coli [4]
  MIC: 0.5 µg/mL (≈ 2.76 µM)
Escherichia coli [8]
  MIC: 0.25 µg/mL (≈ 1.38 µM)
Escherichia coli [1]
  inhibition zone (IZ): 25.3 mm
Escherichia coli [5]
  MIC: 1 µg/mL (≈ 5.53 µM)
[2]
  Ki: 570 nM
Escherichia coli [6]
  MIC: 1 µg/mL (≈ 5.53 µM)

## [N-]=[N+]=NCc1cccc(B(O)O)c1
Escherichia coli [3]
  MIC: > 64 µg/mL
[7]
  viability at 24 h: > 80%
Bacteria
  inhibition: 30%
Escherichia coli [1]
  inhibition zone (IZ): 30 mm
Escherichia coli [5]
  MIC: 0.12 µg/mL (≈ 0.678 µM)
[2]
  Ki: 830 nM
[9]
  viability at 24 h: > 80%
Escherichia coli [6]
  MIC: ≤ 0.06 µg/mL

## OB(O)c1cccc(Cn2cc(-c3cccnc3)nn2)c1
[7]
  viability at 24 h: > 80%
Bacteria
  inhibition: 54%
Escherichia coli [1]
  inhibition zone (IZ): 25.9 mm
[2]
  Ki: 480 nM
[9]
  viability at 24 h: > 80%

## CC(C)(C)c1cn(Cc2cccc(B(O)O)c2)nn1
Escherichia coli [3]
  MIC: > 64 µg/mL
Bacteria
  inhibition: 50%
Escherichia coli [4]
  MIC: 0.5 µg/mL (≈ 1.93 µM)
Escherichia coli [8]
  MIC: 0.12 µg/mL (≈ 0.463 µM)
Escherichia coli [1]
  inhibition zone (IZ): 33.5 mm
[2]
  Ki: 280 nM

## O=[N+]([O-])c1cc(NCc2ccccc2)cc(B(O)O)c1
Escherichia coli [1]
  inhibition zone (IZ): 20.9 mm

## Cc1ccc(F)c(B(O)O)c1
Escherichia coli [1]
  inhibition zone (IZ): 29.6 mm

## OB(O)c1cc(Cn2cc(-c3ccsc3)nn2)ccc1F
Escherichia coli [3]
  MIC: > 64 µg/mL
physchem
  pKa at 100 µM: 10
Bacteria
  inhibition: 53%
Escherichia coli [4]
  MIC: ≤ 0.06 µg/mL
Escherichia coli [8]
  MIC: ≤ 0.06 µg/mL
Escherichia coli [1]
  inhibition zone (IZ): 29.9 mm
Escherichia coli [5]
  MIC: ≤ 0.06 µg/mL
[2]
  Ki: 240 nM
Escherichia coli [6]
  MIC: ≤ 0.06 µg/mL

## OB(O)c1cccc(-n2cc(-c3cccs3)nn2)c1
[7]
  viability at 24 h: > 80%
Bacteria
  inhibition: 20%
Escherichia coli [1]
  inhibition zone (IZ): 31.8 mm
[2]
  Ki: 710 nM
[9]
  viability at 24 h: > 80%

## [N-]=[N+]=Nc1cc(F)c(F)c(B(O)O)c1
physchem
  pKa at 100 µM: 6.04
Escherichia coli [1]
  inhibition zone (IZ): 16.8 mm
[2]
  Ki: 27200 nM

## OB(O)c1cccc(-n2cc(-c3ccccc3)nn2)c1
Bacteria
  inhibition: 18%
Escherichia coli [1]
  inhibition zone (IZ): 26.2 mm

## O=C(Nc1cccc(B(O)O)c1)c1ccccc1
[7]
  viability at 24 h: > 80%
Bacteria
  inhibition: 40%
Escherichia coli [1]
  inhibition zone (IZ): 25.2 mm
[9]
  viability at 24 h: > 80%

## OB(O)c1cccc(Cn2cc(Cc3ccccc3)nn2)c1
Bacteria
  inhibition: 48%
Escherichia coli [1]
  inhibition zone (IZ): 23.6 mm

## NCc1ccc(F)c(B(O)O)c1
Escherichia coli [1]
  inhibition zone (IZ): 19.9 mm

## O=C(Nc1cccc(B(O)O)c1)c1cccs1
[7]
  viability at 24 h: > 80%
Bacteria
  inhibition: 2%
Escherichia coli [1]
  inhibition zone (IZ): 26 mm
[2]
  Ki: 2900 nM
[9]
  viability at 24 h: > 80%

## OB(O)c1ccc(-c2ccccc2)cc1 [BIPHENYLBORONIC ACID]
Escherichia coli [1]
  inhibition zone (IZ): 32.2 mm

## O=C(Nc1cccc(B(O)O)c1)c1ccsc1
Escherichia coli [3]
  MIC: > 64 µg/mL
[7]
  viability at 24 h: > 80%
Bacteria
  inhibition: 28%
Escherichia coli [4]
  MIC: 2 µg/mL (≈ 8.09 µM)
Escherichia coli [8]
  MIC: 0.12 µg/mL (≈ 0.486 µM)
Escherichia coli [1]
  inhibition zone (IZ): 29 mm
Escherichia coli [5]
  MIC: 4 µg/mL (≈ 16.2 µM)
[2]
  Ki: 870 nM
[9]
  viability at 24 h: > 80%
Escherichia coli [6]
  MIC: 0.12 µg/mL (≈ 0.486 µM)

## OB(O)c1ccc(Cn2cc(-c3cccnc3)nn2)cc1
Bacteria
  inhibition: 59%
Escherichia coli [1]
  inhibition zone (IZ): 23.7 mm

## O=[N+]([O-])c1cc(B(O)O)c(F)cc1F
physchem
  pKa at 100 µM: 5.98
Escherichia coli [1]
  inhibition zone (IZ): 29.3 mm

## OB(O)c1cccc(-c2ccccc2)c1
Escherichia coli [1]
  inhibition zone (IZ): 29.7 mm

## [N-]=[N+]=NCc1ccc(B(O)O)cc1
[7]
  viability at 24 h: > 80%
[2]
  Ki: 493 nM
[9]
  viability at 24 h: > 80%

## O=C(O)c1cn(Cc2cccc(B(O)O)c2)nn1
Escherichia coli [3]
  MIC: > 64 µg/mL
[7]
  viability at 24 h: > 80%
Bacteria
  inhibition: 10%
Escherichia coli [4]
  MIC: 2 µg/mL (≈ 8.1 µM)
Escherichia coli [8]
  MIC: 0.12 µg/mL (≈ 0.486 µM)
Escherichia coli [1]
  inhibition zone (IZ): 21.4 mm
Escherichia coli [5]
  MIC: 4 µg/mL (≈ 16.2 µM)
[2]
  Ki: 1020 nM
[9]
  viability at 24 h: > 80%
Escherichia coli [6]
  MIC: 2 µg/mL (≈ 8.1 µM)

## CC(C)(C)c1cn(-c2cccc(B(O)O)c2)nn1
Bacteria
  inhibition: 14%
Escherichia coli [1]
  inhibition zone (IZ): 32.7 mm
[2]
  Ki: 660 nM

## O=C(O)c1cn(-c2cccc(B(O)O)c2)nn1
[7]
  viability at 24 h: > 80%
Bacteria
  inhibition: 0.3%
Escherichia coli [1]
  inhibition zone (IZ): 32.9 mm
[9]
  viability at 24 h: > 80%

## COc1ccc(-c2cn(Cc3cccc(B(O)O)c3)nn2)cc1
[7]
  viability at 24 h: > 80%
Bacteria
  inhibition: 7%
Escherichia coli [1]
  inhibition zone (IZ): 25.6 mm
[2]
  Ki: 860 nM
[9]
  viability at 24 h: > 80%

## OB(O)c1ccc(Cn2cc(-c3ccccc3)nn2)cc1
[7]
  viability at 24 h: > 80%
Bacteria
  inhibition: 55%
Escherichia coli [1]
  inhibition zone (IZ): 25.5 mm
[2]
  Ki: 323 nM
[9]
  viability at 24 h: > 80%

## O=C(Nc1cccc(B(O)O)c1)c1ccc2sccc2c1
Bacteria
  inhibition: 10.2%
Escherichia coli [1]
  inhibition zone (IZ): 26.1 mm

## Nc1cc(F)c(F)c(B(O)O)c1
Escherichia coli [1]
  inhibition zone (IZ): 25.5 mm

## OB(O)c1ccc(Cn2cc(-c3ccccn3)nn2)cc1
[7]
  viability at 24 h: > 80%
Bacteria
  inhibition: 47%
Escherichia coli [1]
  inhibition zone (IZ): 27.4 mm
[9]
  viability at 24 h: > 80%

## COc1ccc(-c2cn(Cc3ccc(B(O)O)cc3)nn2)cc1
Bacteria
  inhibition: 59%
Escherichia coli [1]
  inhibition zone (IZ): 22.6 mm
[2]
  Ki: 227 nM

## CCC(=O)Nc1cccc(B(O)O)c1
[7]
  viability at 24 h: > 80%
Bacteria
  inhibition: 16%
Escherichia coli [1]
  inhibition zone (IZ): 25.2 mm
[9]
  viability at 24 h: > 80%
